Source: publication PMC3866046 (Biochemical pharmacology, 2013)
pIC50: −log10 of the molar value. Read-outs that look alike come from different tables or passages of the source.

Experiments:
hENT2 [1] = molecular target: T1, hENT2 (Homo sapiens, UniProt Q14542); test: Inhibition of [3H]uridine uptake in PK15/hENT2 cells; format: cell-based
T1 sequence (Q14542 1-456): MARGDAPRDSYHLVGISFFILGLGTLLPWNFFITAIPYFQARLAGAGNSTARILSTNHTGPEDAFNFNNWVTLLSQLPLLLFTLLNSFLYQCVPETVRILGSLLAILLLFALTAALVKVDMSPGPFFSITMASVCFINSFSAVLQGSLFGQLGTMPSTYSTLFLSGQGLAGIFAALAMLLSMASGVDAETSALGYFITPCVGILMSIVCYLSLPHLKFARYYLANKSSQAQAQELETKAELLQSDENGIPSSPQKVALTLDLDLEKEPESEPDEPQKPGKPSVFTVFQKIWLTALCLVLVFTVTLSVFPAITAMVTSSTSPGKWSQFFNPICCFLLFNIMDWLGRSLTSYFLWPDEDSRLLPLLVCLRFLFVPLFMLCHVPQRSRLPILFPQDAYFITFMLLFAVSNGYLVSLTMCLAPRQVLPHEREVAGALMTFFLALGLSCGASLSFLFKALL
Summary of the method: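 PK15 cells stably expressing hENT2, in sodium-free choline chloride buffer at pH 7.4. Test compound was added for 15 min, either at graded concentrations or at 10 μM for screening; 0.2 μM [3H]uridine was then taken up for 2 min. Stopped with ice-cold PBS washes, lysed in Triton X-100, scintillation counted. Triplicates; screening uptake given as % of compound-free uptake; IC50 by nonlinear fit.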

hENT4 = molecular target: T2, hENT4 (Homo sapiens, UniProt Q7RTT9); test: Inhibition of [3H]adenosine uptake in PK15/hENT4 cells at pH 6.0; format: cell-based
T2 sequence (Q7RTT9 1-530): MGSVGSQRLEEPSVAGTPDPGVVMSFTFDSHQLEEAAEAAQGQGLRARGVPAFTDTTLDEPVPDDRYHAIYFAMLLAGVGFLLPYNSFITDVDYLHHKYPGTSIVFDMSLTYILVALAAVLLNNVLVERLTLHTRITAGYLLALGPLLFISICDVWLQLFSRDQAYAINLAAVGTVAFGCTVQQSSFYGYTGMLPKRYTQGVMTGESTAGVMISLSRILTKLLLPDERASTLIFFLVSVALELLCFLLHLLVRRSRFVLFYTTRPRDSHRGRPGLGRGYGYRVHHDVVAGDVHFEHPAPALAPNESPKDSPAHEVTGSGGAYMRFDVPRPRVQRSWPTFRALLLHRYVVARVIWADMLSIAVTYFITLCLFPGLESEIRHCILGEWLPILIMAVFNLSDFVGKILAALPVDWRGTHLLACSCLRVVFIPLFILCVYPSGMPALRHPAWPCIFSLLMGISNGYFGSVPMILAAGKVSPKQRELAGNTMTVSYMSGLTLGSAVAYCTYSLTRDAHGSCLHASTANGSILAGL
Summary of the method: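 PK15NTD porcine kidney cells stably expressing FLAG-tagged hENT4 (cDNA cloned from HUVECs, G418-selected). Cells preincubated 15 min with graded test compound concentrations in transport buffer at pH 6.0, then given 0.2 μM [3H]adenosine for 2 min. Stopped by aspiration and three ice-cold PBS washes, lysed in 5% Triton X-100, scintillation counted. Triplicates; IC50 by nonlinear fitting.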

PK15-hENT4 cells = test: MTT assay for cell viability; format: cell-based, porcine; settings: 10 μM, 24 hours, compared with camptothecin
Summary of the method: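 PK15NTD (nucleoside-transporter-deficient) cells stably expressing recombinant hENT4 were trypsinised and seeded at 5 × 10^3 cells/well in MEM. […] MTT (5 mg/ml stock in PBS) was added for 4 h at 37 °C. Formazan was dissolved in 0.04 N HCl/isopropanol for 3 h at room temperature, and absorbance was read at 570 nm.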

hENT2 [2] = molecular target: T1, hENT2; settings: read-out: hENT2 IC50; cited from earlier work
mouse ENT4 = settings: read-out: apparent Km of adenosine transport; pH 5.5; cited from earlier work
human ENT4 = settings: read-out: apparent Km of adenosine transport; pH 5.5; cited from earlier work

## OCCN(CCO)c1nc(N2CCCCCCC2)c2nc(N(CCO)CCO)nc(N3CCCCCCC3)c2n1 [Compound 13, 2,6-bis(diethanolamino)-4,8-diheptamethyleneimino-pyrimido[5,4d]pyrimidine]
hENT2 [1]
  activity against hENT2 (in words): active

## CC(C)CN(CC(C)C)c1nc(NCCO)nc2c(N(CC(C)C)CC(C)C)nc(NCCO)nc12 [Compound 30, 2,6-diethanolamino-4,8-di-(diisobutylamino)-pyrimido[5,4-d]pyrimidine]
hENT4
  selectivity for hENT4 relative to ENT1: about 80 fold
  selectivity for hENT4 relative to ENT2: ~20 fold
PK15-hENT4 cells
  cytotoxicity / cell viability (in words): no cytotoxicity
PK15-hENT4 cells; listed as compound 30
  cytotoxicity / cell viability (in words): significantly non-cytotoxic

## O=[N+]([O-])c1ccc(CSc2ncnc3c2ncn3[C@@H]2O[C@H](CO)[C@@H](O)[C@H]2O)cc1 [NBMPR, nitrobenzylmercaptopurine ribonucleoside, reference compound]
hENT4
  pIC50: 5.63
hENT2 [2]
  pIC50: 5.55
hENT2 [1]
  pIC50: 5.87

## Nc1ncnc2c1ncn2[C@@H]1O[C@H](CO)[C@@H](O)[C@H]1O [adenosine]
Mouse ENT4
  Km: 130 µM
Human ENT4
  Km: 780 µM
